STAT1 act-1: STAT1 signaling activators, primary screen, cell-based, HTS, luciferase reporter; NIH 3T3 STAT1-luciferase reporter, IFN-gamma, luminescence; 100% = IFN-gamma alone, no compound; activation (% of control), % at 5.5 µM; 200,000 compounds, 2.6% hits;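 active means activation above the screen-wide mean activation plus 3 SD, cut at about 130% in these data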;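 further: raw ratio to IFN-gamma control signal so 100% means no change and 0% no light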
APP 5'UTR act: activators of APP 5'UTR luciferase reporter, primary screen, SH-SY5Y cells; SH-SY5Y APP 5'UTR luciferase reporter, luminescence; zero percent = DMSO vehicle wells; activation, % at 2 µM; 190,000 compounds, 1% hits;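 active means activation above a set limit, based on mean plus 3 SD of controls, cut at about 140% in these data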
STAT1 inh: STAT1 signaling inhibitors, primary screen, cell-based, HTS, luciferase reporter; inhibition, % at 5.5 µM; NIH 3T3 STAT1-luciferase reporter, IFN-gamma, luminescence; 200,000 compounds, 0.35% hits; AID 920, 2007;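 active means inhibition above a set limit, the mean inhibition across all tested compounds plus 3 SD, cut at about 34% in these data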;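 further: 0% = IFN-gamma with DMSO and 100% = IFN-gamma with 300 µM nifuroxazide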
STAT3 act-1: IL-6 driven STAT3 reporter potentiators, primary screen, U3A cells, luciferase, luminescence, MLSCN library | AID 871, 2007 | 190,000 compounds, 0.91% hits | activation (% of control), % at 5.6 µM | IL-6 STAT3-luciferase reporter; 100% = signal with IL-6 EC80 alone;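 active means activation above the screen-wide mean of compound activation plus 3 SD, cut at about 130% in these data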;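 further: 0% = background luminescence of wells with medium and substrate only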
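Material: human STAT1-deficient U3A cells with stable STAT3-luciferase reporter / Probe or stimulus: IL-6 stimulus at 33 ng/mL final / Schedule: 1 h compound pre-exposure, 6 h IL-6 stimulation, 37 °C / Technique: luminescence / Read-out basis: percent of IL-6-only median luminescence / Control set: IL-6-only high control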
NF-kB expr up: activators of NF-kB expression in neurons, primary screen, cell-based, HTS. 190,000 compounds, 1.6% hits. fold change at 12.5 µM. human neuronal cells, NF-kB reporter expression; stronger effect = higher value; in the data active means fold change above about 3.3
STAT3 blocker: IL-6 driven STAT3 reporter inhibitors, primary screen, U3A cells, luciferase, luminescence, MLSCN library. IL-6 STAT3-luciferase reporter; host cell line lacks STAT1. 190,000 compounds, 0.89% hits. inhibition, % at 5.5 µM;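 active means inhibition above the mean inhibition across all screened compounds plus 3 SD, cut at about 44% in these data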;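 further: 0% = DMSO only wells and 100% = 100 µM nifuroxazide control wells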
STAT3 act-2: STAT3 reporter potentiators, retest of hits, confirmation, U3A cells, luciferase, luminescence | potentiation (% of control), % at 5.7 µM | shares compounds with STAT3 act-1 | AID 1267, 2008 | 1,200 compounds, 64% hits | IL-6 potentiation; U3A cells lack STAT1; 100 means same as IL-6 alone;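 active means percent activation of the STAT3 luciferase reporter above a set limit taken from the earlier primary screen, cut at about 130% in these data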;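 further: 0% = background signal of medium plus substrate and 100% = median of IL-6 with DMSO wells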
NFkB act 2: NF-kB reporter activators in human cells, counter-screen for STAT3 activator project; shares compounds with STAT3 act-1; 1,200 compounds, 11% hits; activation (% of control), % at 5.7 µM; NF-kappaB reporter activation; in the data active means activation above about 120%;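 further: reporter induced by TNF-alpha stimulation; 100% = median of stimulated DMSO wells and 0% = no signal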
STAT1 act-2: STAT1 reporter activators, IFN-gamma induced, counter-screen for STAT3 activator project, cell-based, NIH 3T3, luciferase luminescence. NIH 3T3 STAT1-luciferase reporter. 1,200 compounds, 13% hits. shares compounds with STAT3 act-1. activation (% of control), % at 5.7 µM;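 active means activation above the solvent-only control well mean plus 3 SD, set per screening run, cut at about 120% in these data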;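 further: 100% = IFN-gamma with DMSO median signal so 100% means no change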
Starred values were filed as active, the others as inactive; . = not tested or not shown. In the library only some 4.9% were active in any assay of this set; here they are far more common.

SMILES	STAT1 act-1	APP 5'UTR act	STAT1 inh	STAT3 act-1	NF-kB expr up	STAT3 blocker	STAT3 act-2	NFkB act 2	STAT1 act-2
CCCCC(Sc1nc(N)c(NC(=O)c2ccc(OC)cc2)c(=O)[nH]1)C(=O)O (stereo not drawn)	99.2	5.3	1.0	110.2	1.24	-13.1	.	.	.
Nc1ccc(S(=O)C(F)(F)F)cc1 (stereo not drawn)	103.7	-11.2	-4.0	103.7	1.17	0.7	.	.	.
COCCNC(=O)c1n[nH]c2ccccc12	109.9	16.9	-10.6	104.7	1.33	-0.5	.	.	.
Cc1ccc(-n2c(SCC(=O)Nc3ccc4cn[nH]c4c3)nnc2-c2ccco2)cc1	94.4	-23.9	9.6	149.2*	0.61	-54.4	142.8*	105.0	95.6
C[n+]1cnc(-c2ccccc2)cc1-c1ccccc1	98.0	-21.1	2.3	89.4	1.08	11.6	.	.	.
CC1=C(CC(=O)c2ccccc2)C(=O)c2ccccc2C1=O	116.8	28.3	-18.6	138.0*	0.58	-33.3	143.0*	103.6	111.6
O=C(OCc1nc2ccccc2s1)c1cnccn1	115.3	78.9	-16.6	136.2*	0.91	-37.1	145.8*	119.3	139.9*
O=C(Nc1ccc2c(c1)oc1ccc(S(=O)(=O)N3CCCC3)cc12)C1CC1	101.0	7.9	-1.0	154.3*	0.62	-60.5	94.0	103.4	102.3
Cn1c(SCC(=O)N=Nc2c(O)[nH]c3ccccc23)nc2ccccc21	103.6	13.9	-4.1	123.4	1	-25.6	.	.	.
O=C(Nc1ccc2c(c1)oc1ccccc12)C1CC1	117.7	103.6	-19.3	143.3*	2.59	-45.1	142.4*	130.7*	133.8*
CCOC(=O)CSc1nc(-c2ccccc2)nc2c1oc1ccccc12	93.1	-15.2	7.5	136.5*	1	-37.2	133.9*	111.3	94.0
O=S(=O)(c1ccc(Cl)cc1)N1c2ccccc2Oc2nc3ccccc3nc21	100.1	14.9	-0.1	98.1	1.12	5.1	.	.	.
Cc1ccc(C(=O)Nc2ccc(C(=O)N/N=C/c3c[nH]c4ccccc34)cc2)cc1	95.0	0.4	5.6	147.7*	0.3	-50.5	122.1	96.8	97.8
COc1ccc(/C(N)=N/OC(=O)/C=C/c2ccccc2)cc1	120.4	3.0	-22.1	87.9	1.16	17.3	.	.	.
COc1ccc(NC(=O)/C(C#N)=C/c2ccc(Sc3nncn3C)c([N+](=O)[O-])c2)cc1	96.5	12.3	2.0	98.9	.	6.4	.	.	.
O=[N+]([O-])c1nn(-c2ccc(Cl)cc2)n(O)c1=NCc1ccncc1	109.5	-10.7	-11.0	87.9	0.97	17.0	.	.	.
COc1ccc(Cl)cc1-c1nc(N)nc(N(C)C)n1	90.9	-5.8	10.2	101.3	1.04	-4.2	.	.	.
O=[N+]([O-])c1ccc(O)c(/C=N/Nc2ccccc2Cl)c1	123.6	68.2	-25.8	82.8	1.33	24.6	.	.	.
CN1CCN(CC(=O)Nc2nc(-c3ccccc3)cs2)CC1	96.2	11.8	4.2	99.7	0.95	7.9	.	.	.
COc1ccc(S(=O)(=O)Nc2nc3ccccc3s2)cc1OC	101.9	-14.7	-2.1	154.4*	0.95	-55.8	141.9*	99.9	94.2
Cc1ccc(C(=O)Nc2nccs2)cc1	106.0	90.6	-5.7	144.3*	3.54*	-53.5	165.1*	117.5	128.0*
COC(=O)c1cn(C(=O)/C=C/c2ccc(OC)c(OC)c2)c2ccccc12	102.5	-16.9	-4.2	103.3	0.95	4.1	.	.	.
NC(=O)CSc1nc2ccccc2c(=O)n1Cc1ccco1	98.5	11.6	0.6	97.9	1	4.6	.	.	.
O=C(CCN1CCOCC1)N1CCc2c([nH]c3ccccc23)C1c1cccc(Cl)c1 (stereo not drawn)	94.2	-11.1	6.1	142.3*	1.12	-41.4	172.4*	109.7	86.6
COc1cccc(-c2nc(N3CCCCC3C)c3ccccc3n2)c1O (stereo not drawn)	91.1	-3.3	9.7	138.1*	0.62	-42.1	138.1*	105.1	98.6
SMILES	STAT1 act-1	APP 5'UTR act	STAT1 inh	STAT3 act-1	NF-kB expr up	STAT3 blocker	STAT3 act-2	NFkB act 2	STAT1 act-2
Cc1ccc2[nH]c(=O)c(CN(Cc3ccco3)C(=O)CN3CCCC(C)C3)cc2c1 (stereo not drawn)	94.0	8.7	4.5	103.4	0.98	3.3	.	.	.
COc1ccc(OC)c(NC(=O)c2cc3ccccc3o2)c1	107.6	2.0	-8.2	136.1*	1.07	-42.7	128.7	108.7	112.4
Cc1oc(-c2ccccc2)nc1C(=O)Nc1nccs1	113.2	19.1	-14.5	140.5*	1.65	-39.6	142.1*	107.3	113.1
CCOC(=O)Cc1[nH]nc2c1C(c1ccsc1)C(C#N)=C(N)O2 (stereo not drawn)	78.0	-5.6	22.2	95.7	1.81	7.4	.	.	.
OC(COCC1CC=CCC1)Cn1cnc2ccccc21 (stereo not drawn)	99.7	13.0	0.4	98.8	1.01	-0.1	.	.	.
O=C(CCC(=O)c1ccc(F)cc1)Nc1cccc(S(=O)(=O)Nc2cccc(Cl)c2)c1	97.5	6.8	2.9	99.8	0.78	-2.3	.	.	.
CCOC(=O)CN1C(=O)C(O)(c2c(C)[nH]c3ccccc23)c2ccccc21 (stereo not drawn)	91.5	-7.5	9.3	166.8*	0.91	-75.4	126.5	107.0	93.8
CC(On1c(-c2ccccc2)nc2ccc(Cl)cc21)C(=O)O (stereo not drawn)	97.8	11.5	1.4	90.6	1.53	17.0	.	.	.
Cc1cc(C)cc(NC(=O)C(=O)NCC2CCCO2)c1 (stereo not drawn)	106.5	17.1	-8.4	94.5	1.37	12.9	.	.	.
O=C1NC2=C(CCc3ccccc32)C(c2ccccc2)N1 (stereo not drawn)	99.1	14.8	0.9	147.7*	1.2	-49.8	101.1	100.2	97.9
CCOC(=O)c1csc(Nc2nc3ccc(F)cc3s2)n1	117.6	15.0	-19.3	95.8	1.17	10.3	.	.	.
Cn1nc(-c2ccc(Cl)cc2)c2cc(C(=O)NCCCN3CCCC3)sc21	97.1	9.6	3.2	165.8*	1.21	-67.3	154.9*	108.3	97.6
CC1CN(Cc2ccc(Cl)cc2Cl)CC(C)O1 (stereo not drawn)	112.4	5.5	-13.6	141.6*	1.19	-49.2	128.9	118.2	125.2*

Screening data (PubChem BioAssay)
